Here are results for 27 compounds from ChEMBL document CHEMBL1145857, “Toward tissue-selective pancreatic B-cells KATP channel openers belonging to 3-alkylamino-7-halo-4H-1,2,4-benzothiadiazine 1,1-dioxides” (J Med Chem, 2003).

Bounds are passed on as bounds.

Common to all, as to format: functional
For test [1], the species on record is Rattus norvegicus. The test can be described thus: Percent inhibition of residual insulin release from rat pancreatic islets in the presence of 16.7 mM glucose at 50 uM concentration. Put shortly:
(§1)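 Islets isolated by collagenase from fed Wistar rats (180–220 g); groups of 10 islets preincubated 30 min at 37 °C in bicarbonate salt medium with 2.8 mM glucose and 0.5% dialyzed albumin under O2/CO2 95:5, then incubated 90 min at 37 °C with 16.7 mM glucose plus drug. Insulin measured by radioimmunoassay against rat insulin standard; residual release as % of drug-free 16.7 mM glucose control; IC50 estimated.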

The species entered for test [2] is Rattus norvegicus. The test can be described thus: Effective dose required for relaxation of the 30 mM KCl-induced contraction of rat aortic rings. As to conditions: Aorta, read-out: ED50 (the source's name). A digest of the protocol:
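Endothelium-denuded transverse aortic rings (3–4 mm) from fed Wistar rats (180–220 g); isometric tension by force transducer. After 60 min equilibration, contracted with 30 mM KCl; once stable, drug added cumulatively to maximal relaxation or 0.3 mM. Relaxation as % of KCl contraction; ED50 (50% inhibition of KCl plateau) from dose–response curves; mean ± SEM (n).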

For test [3], the species on record is Rattus norvegicus. Nature of the test: Concentration required to inhibit insulin release in rat.
For test [4], the species on record is Rattus norvegicus. The test can be described thus: Percent inhibition of residual insulin release from rat pancreatic islets in the presence of 16.7 mM glucose at 10 uM concentration. A digest of the protocol: as §1
For test [5], the species on record is Rattus norvegicus. Nature of the test: Percent inhibition of residual insulin release from rat pancreatic islets in the presence of 16.7 mM glucose at 1 uM concentration. A digest of the protocol:
as §1

Test [6] is filed under the species Rattus norvegicus. The test can be described thus: Estimated selectivity ratio of ED50 and IC50 in rat was calculated.

Consider `O=S1(=O)NC(NC2CC2)=Nc2ccc(F)cc21`, for which the RIS was determined as 7.5% in test [1], 32.5% in test [4] and 104.5% in test [5]. Moreover, the EC50 in test [2] is greater than 300 µM. This compound also had an IC50 in test [3] of 5.1 µM. Also, in test [6], the Selectivity is recorded as greater than 58.

Regarding `O=S1(=O)NC(NC2CCCC2)=Nc2ccc(F)cc21`, the RIS in test [1] is reported as 5.4%; in test [4], 6.6%; in test [5], 68.8%. In test [2], the EC50 was found to be 58 µM. The compound further showed an IC50 in test [3] of 1.8 µM. Besides, the Selectivity in test [6] was 32.

As to `O=S1(=O)NC(NCC2CC2)=Nc2ccc(F)cc21`, the RIS in test [1] is given as 6.4%; in test [4], 39.8%. For the same compound, in test [2], the EC50 worked out at 146 µM. In test [3], this compound showed an IC50 of less than 10 µM. Moreover, in test [6], the Selectivity was greater than 15.

As to `CCC(CC)NC1=NS(=O)(=O)c2cc(I)ccc2N1`, the RIS in test [1] worked out at 17%; in test [4] it was 67%. Besides, the EC50 in test [2] came out at 79.1 µM. Further, the half-maximal inhibitory concentration (IC50) in test [3] was greater than 10 µM. Besides, the Selectivity in test [6] is reported as less than 7.9.

Turning to `O=S1(=O)NC(NC2CCC2)=Nc2ccc(Br)cc21`, the RIS in test [1] came to 6.1%; in test [4], 9.6%; in test [5], 54.8%. Besides, in test [2], the EC50 was 21.7 µM. For the same compound, the concentration for half-maximal inhibition (IC50) in test [3] was determined as 1.1 µM. The Selectivity in test [6] is 20.

Take `CC(N/C(=N\C#N)Nc1ccncc1)C(C)(C)C` (stereo not given) [PINACIDIL ANHYDROUS]: the RIS was 88.8% in test [1] and 97.7% in test [5]. Also, the EC50 in test [2] came out at 0.35 µM. The concentration for half-maximal inhibition (IC50) in test [3] is greater than 100 µM.

For the compound `O=S1(=O)NC(NCC2CC2)=Nc2ccc(Cl)cc21`, the RIS worked out at 15.2% in test [1] and 65.9% in test [4]. Also, in test [2], the EC50 was 41.2 µM. In test [3], this compound gave an IC50 greater than 10 µM. Further, the Selectivity in test [6] is less than 4.

For `CCC(C)NC1=NS(=O)(=O)c2cc(F)ccc2N1` (stereo not given), the RIS came to 5.9% in test [1], 6.9% in test [4] and 64.6% in test [5]. Besides, the EC50 in test [2] amounted to 39.2 µM. Also, in test [3], the IC50 was found to be 1.6 µM. For the same compound, the Selectivity in test [6] was 25.

For the compound `O=S1(=O)N=C(NC2CCC2)Nc2ccc(Cl)cc21`, the RIS came out at 8.1% in test [1], 6.4% in test [4] and 60.2% in test [5]. In addition, the EC50 in test [2] was 34.9 µM. In test [3], this compound gave an IC50 of 1.3 µM. Also, the Selectivity in test [6] is listed as 27.

`C=CCNC1=Nc2ccc(Br)cc2S(=O)(=O)N1`: the results for the RIS in test [1], in test [4] and in test [5] were 4.8%, 23.7% and 77.2%, respectively. Moreover, the EC50 in test [2] is 3 µM. This compound yielded an IC50 in test [3] of 2.8 µM. Also, the Selectivity in test [6] is 1.1.

Turning to `C=CCNC1=Nc2ccc(Cl)cc2S(=O)(=O)N1`, the RIS in test [1] was determined as 7.8%; in test [4] it was 17.3%; in test [5], 87.9%. In test [2], the EC50 is 28.9 µM. Also, in test [3], the IC50 was determined as 3.1 µM. Moreover, in test [6], the Selectivity is reported as 9.

`CC(C)C(C)NC1=NS(=O)(=O)c2cc(Cl)ccc2N1` (stereo not given): the results for the RIS in test [1], in test [4] and in test [5] were 11%, 62.7% and 88.1%, respectively. For the same compound, the EC50 in test [2] is 1.2 µM. The same compound returned an IC50 in test [3] greater than 10 µM. In test [6], the Selectivity is given as less than 0.12.

Consider `CCNC1=NS(=O)(=O)c2cc(F)ccc2N1`, for which the RIS in test [1] turned out to be 6.3%; in test [4], 8.6%; in test [5] it was 50.8%. Also, the EC50 in test [2] is greater than 300 µM. Further, the half-inhibitory concentration (IC50) in test [3] came to 1 µM. Moreover, the Selectivity in test [6] is greater than 300.

As for `CNC1=NS(=O)(=O)c2cc(F)ccc2N1`, the RIS came out at 5.7% in test [1], 7.7% in test [4] and 76.1% in test [5]. For the same compound, the EC50 in test [2] is greater than 300 µM. In test [3], this compound came in with an IC50 of 2.2 µM. The Selectivity in test [6] is listed as greater than 136.

`C=CCNC1=Nc2ccc(F)cc2S(=O)(=O)N1`: the RIS in test [1] was 4.1%; in test [4], 12.8%; in test [5], 84.1%. In addition, the EC50 in test [2] was greater than 300 µM. The compound further returned a half-maximal inhibitory concentration (IC50) in test [3] of 2.7 µM. Besides, in test [6], the Selectivity is given as greater than 111.

For `CCC(C)NC1=NS(=O)(=O)c2cc(Cl)ccc2N1` (stereo not given), the RIS stood at 5.5% in test [1], 19.9% in test [4] and 85.4% in test [5]. In addition, the EC50 in test [2] stood at 15.5 µM. The IC50 in test [3] amounted to 3.1 µM. In addition, the Selectivity in test [6] is on record as 5.

As to `CC1=Nc2ccc(Cl)cc2S(=O)(=O)N1` [DIAZOXIDE], the RIS in test [1] turned out to be 26.7%. Further, in test [2], the EC50 worked out at 22.4 µM.

With `CCC(C)NC1=NS(=O)(=O)c2cc(Br)ccc2N1` (stereo not given), the values for the RIS in test [1], in test [4] and in test [5] were 4%, 26.8% and 92.5%, respectively. Besides, the EC50 in test [2] was 5.6 µM. Moreover, half-maximal inhibition in test [3] (IC50) was put at 4 µM. The Selectivity in test [6] is 1.4.

Consider `CCCNC1=NS(=O)(=O)c2cc(Br)ccc2N1`, for which the RIS in test [1] amounted to 7.1%; in test [4], 34.7%. In addition, the EC50 in test [2] worked out at 5.9 µM. Also, in test [3], the IC50 was less than 10 µM. Moreover, the Selectivity in test [6] is greater than 0.6.

Regarding `CCC(C)(C)NC1=NS(=O)(=O)c2cc(Cl)ccc2N1`, the EC50 in test [2] amounted to 0.29 µM. This compound displayed an IC50 in test [3] greater than 10 µM. In test [4], the RIS turned out to be 83.2%. Moreover, the Selectivity in test [6] is listed as less than 0.029.

For `O=S1(=O)NC(NC2CC2)=Nc2ccc(Br)cc21`, the RIS in test [1] is reported as 4.6%; in test [4], 21.1%; in test [5], 85.1%. In test [2], the EC50 amounted to 89.4 µM. In test [3], this compound gave an IC50 of 3.1 µM. In test [6], the Selectivity is 29.

`CC(C)C(C)NC1=NS(=O)(=O)c2cc(I)ccc2N1` (stereo not given): the RIS is listed as 51.7% in test [1], 86.2% in test [4] and 91.9% in test [5]. Moreover, the EC50 in test [2] is 0.94 µM. Also, the IC50 in test [3] is greater than 50 µM. Further, the Selectivity in test [6] is less than 0.02.

Regarding `CCC(C)NC1=NS(=O)(=O)c2cc(I)ccc2N1` (stereo not given), the RIS in test [1] turned out to be 22.5%; in test [4], 64.8%; in test [5], 84.2%. In test [2], the EC50 turned out to be 1.3 µM. For the same compound, the IC50 in test [3] is greater than 10 µM. Moreover, in test [6], the Selectivity is less than 0.13.

In the case of `CNC1=NS(=O)(=O)c2cc(Cl)ccc2N1`, the RIS stood at 2.4% in test [1], 4.4% in test [4] and 55.1% in test [5]. The EC50 in test [2] was 142 µM. In test [3], this compound gave a half-maximal inhibitory concentration (IC50) of 1.1 µM. Further, the Selectivity in test [6] is 129.

Take `CCCNC1=NS(=O)(=O)c2cc(Cl)ccc2N1`: the RIS in test [1] is 3.6%; in test [4] it was 14.2%; in test [5], 83.4%. In addition, in test [2], the EC50 amounted to 55.5 µM. In addition, the Selectivity in test [6] is 21.

For the compound `CC(C)(C)NC1=NS(=O)(=O)c2cc(Cl)ccc2N1`, the EC50 in test [2] stood at 1.4 µM. Besides, in test [3], the concentration for half-maximal inhibition (IC50) is greater than 10 µM. Besides, the RIS in test [4] is listed as 64.4%. In addition, the Selectivity in test [6] is on record as less than 0.14.

As to `O=S1(=O)NC(NC2CCC2)=Nc2ccc(I)cc21`, in test [2], the EC50 stood at 22.2 µM. The IC50 in test [3] is less than 10 µM. In addition, the RIS in test [4] worked out at 30.6%. Besides, the Selectivity in test [6] is greater than 2.2.

As usually defined, the IC50 is the point on the concentration scale where inhibition reaches its midpoint. A higher IC50 goes with weaker potency.
